# Experimental data: ChEMBL document CHEMBL4257459, “Synergistic antifungal effect of cyclized chalcone derivatives and fluconazole against Candida albicans” (2017)
# Active and inactive are the calls of the source. No cut-off for these calls is given here.
# Assays:
# Candida albicans [1] = test: Antifungal activity against fluconazole susceptible Candida albicans 0072gr by CLSI protocol based broth microdilution method; assay type: functional
# How it was run: (§1)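 Clinical isolates and control strain subcultured at least twice on TSA, 37 °C, 48 h. MICs by CLSI M27-A3 broth microdilution; compounds dissolved in DMSO to 2000 μg mL–1 stock. Fluconazole positive control, culture, media and DMSO vehicle controls in each run. Duplicate experiments; MIC in μg mL–1.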
# Candida albicans [2] = test: Antifungal activity against fluconazole resistant Candida albicans A171 by CLSI protocol based broth microdilution method; assay type: functional
# How it was run: (§2)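 Broth microdilution per CLSI M27-A3 against clinical C. albicans isolates. Strains sub-cultured at least twice on Tryptone Soya Agar, 37 °C, 48 h. Compounds dissolved in DMSO at 2000 μg mL–1 stock. Fluconazole positive control, plus culture, media and vehicle controls. Run in duplicate; MIC in μg mL–1.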
# Candida albicans [3] = test: Antifungal activity against fluconazole resistant Candida albicans 167-1 by CLSI protocol based broth microdilution method; assay type: functional; how it was run: as §2
# Candida albicans [4] = test: Down regulation of ERG11 gene expression in fluconazole susceptible Candida albicans ATCC 90028 at MIC after 2 hrs by qRT PCR analysis relative to control; assay type: functional
# How it was run: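 Cells exposed to compound at MIC for 2 h; total RNA isolated, cDNA synthesised, ERG11 measured by real-time qPCR with ACT1 as endogenous control. Triplicate independent experiments; mean ± standard deviation.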
# Candida albicans [5] = test: Inhibition of ABC efflux pumps in fluconazole resistant Candida albicans A171 assessed as reduction in energy-dependent rhodamine 6G efflux in presence of 0.1 M glucose after 25 mins by fluorescence assay relative to control
# How it was run: (§3)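 Cells grown in TSB at 37 °C for 8 h, washed, resuspended in glucose-free PBS at 1 × 10^8 cells. De-energized 45 min with 5 mM deoxyglucose plus 5 mM dinitrophenol. […] Washed, sampled 5–25 min, then 0.1 M glucose added. Absorbance 527 nm, R6G from standard curve.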
# Candida albicans [6] = test: Down regulation of ERG11 gene expression in fluconazole resistant Candida albicans A171 at MIC after 2 hrs by qRT PCR analysis relative to control; assay type: functional
# How it was run: (§4)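 Cells exposed 2 h to test agents at MIC. Total RNA isolated, cDNA synthesized, qPCR for ERG11 with ACT1 as endogenous control. Triplicate independent experiments, reported as mean ± standard deviation.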
# Candida albicans [7] = test: Antifungal activity against fluconazole susceptible Candida albicans 002B1 in presence of fluconazole by CLSI protocol based broth microdilution method; assay type: functional
# Candida albicans [8] = test: Antifungal activity against fluconazole resistant Candida albicans 167-2 by CLSI protocol based broth microdilution method; assay type: functional; how it was run: as §2
# Candida albicans [9] = test: Antifungal activity against fluconazole susceptible Candida albicans 004gr in presence of fluconazole by CLSI protocol based broth microdilution method; assay type: functional
# Candida albicans [10] = test: Antifungal activity against fluconazole susceptible Candida albicans 0072gr in presence of fluconazole by CLSI protocol based broth microdilution method; assay type: functional
# Candida albicans [11] = test: Antifungal activity against fluconazole susceptible Candida albicans 003gr by CLSI protocol based broth microdilution method; assay type: functional; how it was run: as §1
# Candida albicans [12] = test: Inhibition of ABC efflux pumps in fluconazole resistant Candida albicans 167-2 assessed as reduction in energy-dependent rhodamine 6G efflux in presence of 0.1 M glucose after 25 mins […] relative to control
# Candida albicans [13] = test: Inhibition of ABC efflux pumps in fluconazole susceptible Candida albicans 004B1 assessed as reduction in energy-dependent rhodamine 6G efflux in presence of 0.1 M glucose after 25 mins by fluorescence assay relative to control; how it was run: as §3
# Candida albicans [14] = test: Inhibition of ABC efflux pumps in fluconazole susceptible Candida albicans 003gr assessed as reduction in energy-dependent rhodamine 6G efflux in presence of 0.1 M glucose after 25 mins […] relative to control
# Candida albicans [15] = test: Antifungal activity against Candida albicans ATCC 90028 by CLSI protocol based broth microdilution method; assay type: functional; how it was run: as §1
# Candida albicans [16] = test: Antifungal activity against fluconazole susceptible Candida albicans 0079gr by CLSI protocol based broth microdilution method; assay type: functional; how it was run: as §1
# Candida albicans [17] = test: Antifungal activity against fluconazole susceptible Candida albicans 0079gr in presence of fluconazole by CLSI protocol based broth microdilution method; assay type: functional
# Candida albicans [18] = test: Antifungal activity against Candida albicans ATCC 90028 in presence of fluconazole by CLSI protocol based broth microdilution method; assay type: functional
# Candida albicans [19] = test: Inhibition of ABC efflux pumps in fluconazole susceptible Candida albicans 0079gr assessed as reduction in energy-dependent rhodamine 6G efflux in presence of 0.1 M glucose after 25 mins by fluorescence assay relative to control; how it was run: as §3
# Candida albicans [20] = test: Inhibition of ABC efflux pumps in fluconazole susceptible Candida albicans 002B1 assessed as reduction in energy-dependent rhodamine 6G efflux in presence of 0.1 M glucose after 25 mins […] relative to control
# Candida albicans [21] = test: Antifungal activity against fluconazole resistant Candida albicans A171 in presence of fluconazole by CLSI protocol based broth microdilution method; assay type: functional
# How it was run: (§5)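 Checkerboard-style combination with fluconazole at a 1 : 1 ratio, over concentrations 2–4 fold below each agent's MIC alone, by CLSI broth microdilution. Fractional inhibitory concentration index calculated and interpreted as synergy (<0.5), additive (0.5–1), indifferent or antagonistic.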
# Candida albicans [22] = test: Antifungal activity against fluconazole susceptible Candida albicans 002B1 by CLSI protocol based broth microdilution method; assay type: functional; how it was run: as §1
# Candida albicans [23] = test: Antifungal activity against fluconazole resistant Candida albicans 167-2 in presence of fluconazole by CLSI protocol based broth microdilution method; assay type: functional; how it was run: as §5
# Candida albicans [24] = test: Antifungal activity against fluconazole resistant Candida albicans 167-1 in presence of fluconazole by CLSI protocol based broth microdilution method; assay type: functional; how it was run: as §5
# Candida albicans [25] = test: Antifungal activity against fluconazole susceptible Candida albicans 004B1 by CLSI protocol based broth microdilution method; assay type: functional; how it was run: as §1
# Candida albicans [26] = test: Antifungal activity against fluconazole susceptible Candida albicans 003gr in presence of fluconazole by CLSI protocol based broth microdilution method; assay type: functional
# Candida albicans [27] = test: Inhibition of ergosterol biosynthesis in fluconazole susceptible Candida albicans ATCC 90028 at 0.5 to 1 times MIC relative to control; assay type: functional
# How it was run: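 ATCC90028 grown in 50 ml TSB with MIC and ½ MIC of compound; untreated and 8 μg mL–1 fluconazole controls. Sterols extracted by alcoholic KOH method and spectrophotometrically scanned; ergosterol % calculated from A281.5 and A230 (E values 290 and 518) with dilution factor, per pellet weight.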
# Candida albicans [28] = test: Inhibition of ABC efflux pumps in fluconazole susceptible Candida albicans 004gr assessed as reduction in energy-dependent rhodamine 6G efflux in presence of 0.1 M glucose after 25 mins by fluorescence assay relative to control; how it was run: as §3
# Candida albicans [29] = test: Inhibition of ABC efflux pumps in fluconazole susceptible Candida albicans 0072gr assessed as reduction in energy-dependent rhodamine 6G efflux in presence of 0.1 M glucose after 25 mins […] relative to control
# Candida albicans [30] = test: Inhibition of ergosterol biosynthesis in fluconazole resistant Candida albicans A171 at 0.5 to 1 times MIC relative to control; assay type: functional
# How it was run: (§6)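 Total sterols quantified by alcoholic KOH extraction in cells grown in 50 ml TSB with compounds at MIC and ½ MIC; untreated and 8 μg mL–1 fluconazole controls. Spectral scan; ergosterol content from A281.5 and A230 absorbances, dilution factor and pellet weight, correcting for 24(28) DHE.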
# Candida albicans [31] = test: Inhibition of ABC efflux pumps in fluconazole resistant Candida albicans 167-1 assessed as reduction in energy-dependent rhodamine 6G efflux in presence of 0.1 M glucose after 25 mins […] relative to control
# Candida albicans [32] = test: Antifungal activity against fluconazole susceptible Candida albicans 004gr by CLSI protocol based broth microdilution method; assay type: functional; how it was run: as §1
# Candida albicans [33] = test: Antifungal activity against fluconazole susceptible Candida albicans 004B1 in presence of fluconazole by CLSI protocol based broth microdilution method; assay type: functional
# Candida albicans [34] = test: Down regulation of ERG11 gene expression in fluconazole susceptible Candida albicans ATCC 90028 at 8 ug/ml after 2 hrs by qRT PCR analysis; assay type: functional, organism-based; how it was run: as §4
# Candida albicans [35] = test: Up regulation of ERG11 gene expression in fluconazole resistant Candida albicans A171 at 8 ug/ml after 2 hrs by qRT PCR analysis; assay type: functional, organism-based; how it was run: as §4
# Candida albicans [36] = test: Inhibition of ergosterol biosynthesis in fluconazole resistant Candida albicans A171 at 8 ug/ml relative to control; assay type: functional; how it was run: as §6
# Candida albicans [37] = test: Inhibition of ergosterol biosynthesis in fluconazole susceptible Candida albicans ATCC 90028 at 8 ug/ml relative to control; assay type: functional; how it was run: as §6
smiles,measurement,setting,value
O=C(/C=C/c1ccc(/C=C/C(=O)c2ccccc2)cc1)c1ccccc1,MIC,Candida albicans [1],2 to 16 µg/mL
same,MIC,Candida albicans [2],16 to 31 µg/mL
same,MIC,Candida albicans [3],16 to 31 µg/mL
same,fold change (FC),Candida albicans [4],1.5 - 13
same,inhibition,Candida albicans [5],< 20%
same,fold change (FC),Candida albicans [6],1.25 - 10
same,fractional inhibitory concentration index (FICI),Candida albicans [7],0.31 - 1.5
same,MIC,Candida albicans [8],16 to 31 µg/mL
same,fractional inhibitory concentration index (FICI),Candida albicans [9],0.31 - 1.5
same,fractional inhibitory concentration index (FICI),Candida albicans [10],0.31 - 1.5
same,MIC,Candida albicans [11],2 to 16 µg/mL
same,inhibition,Candida albicans [12],< 20%
same,inhibition,Candida albicans [13],< 20%
same,inhibition,Candida albicans [14],< 20%
same,MIC,Candida albicans [15],2 to 16 µg/mL
same,MIC,Candida albicans [16],2 to 16 µg/mL
same,fractional inhibitory concentration index (FICI),Candida albicans [17],0.31 - 1.5
same,fractional inhibitory concentration index (FICI),Candida albicans [18],0.31 - 1.5
same,inhibition,Candida albicans [19],< 20%
same,inhibition,Candida albicans [20],< 20%
same,fractional inhibitory concentration index (FICI),Candida albicans [21],0.266 - 0.27
same,MIC,Candida albicans [22],2 to 16 µg/mL
same,fractional inhibitory concentration index (FICI),Candida albicans [23],0.266 - 0.27
same,fractional inhibitory concentration index (FICI),Candida albicans [24],0.266 - 0.27
same,MIC,Candida albicans [25],2 to 16 µg/mL
same,fractional inhibitory concentration index (FICI),Candida albicans [26],0.31 - 1.5
same,inhibition (INH),Candida albicans [27],66 - 99%
same,inhibition,Candida albicans [28],< 20%
same,inhibition,Candida albicans [29],< 20%
same,inhibition (INH),Candida albicans [30],49 - 94%
same,inhibition,Candida albicans [31],< 20%
same,MIC,Candida albicans [32],2 to 16 µg/mL
same,fractional inhibitory concentration index (FICI),Candida albicans [33],0.31 - 1.5
OC(Cn1cncn1)(Cn1cncn1)c1ccc(F)cc1F [FLUCONAZOLE],MIC,Candida albicans [1],2 to 8 µg/mL
same,MIC,Candida albicans [2],125 to 500 µg/mL
same,inhibition,Candida albicans [34],Active
same,MIC,Candida albicans [3],125 to 500 µg/mL
same,MIC,Candida albicans [8],125 to 500 µg/mL
same,Activity,Candida albicans [35],inactive
same,MIC,Candida albicans [11],2 to 8 µg/mL
same,MIC,Candida albicans [15],2 to 8 µg/mL
same,MIC,Candida albicans [16],2 to 8 µg/mL
same,inhibition at 8 µg/mL,Candida albicans [36],11%
same,MIC,Candida albicans [22],2 to 8 µg/mL
same,MIC,Candida albicans [25],2 to 8 µg/mL
same,inhibition at 8 µg/mL,Candida albicans [37],100%
same,MIC,Candida albicans [32],2 to 8 µg/mL
